The source of these data is ChEMBL document CHEMBL4422671, “New Quinolylnitrones for Stroke Therapy: Antioxidant and Neuroprotective ( Z)- N- tert-Butyl-1-(2-chloro-6-methoxyquinolin-3-yl)methanimine Oxide as a New Lead-Compound for Ischemic Stroke Treatment” (J Med Chem, 2019).

pIC50: −log10 of the molar value. Active and inactive are the calls of the source. The rule behind the calls is not given here.

Assay [1] can be described thus: Antioxidant activity assessed as hydroxyl radical scavenging activity at 0.1 mM measured after 30 mins. It counts as functional. The essentials:
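Hydroxyl radicals from Fe3+/ascorbic acid: EDTA 0.1 mM, Fe3+ 167 μM, DMSO 33 mM, compound 0.1 mM and ascorbic acid 10 mM in 50 mM phosphate buffer pH 7.4. Incubated 37 °C for 30 min, stopped with 17% w/v TCA. Read-out is inhibition of formaldehyde formation, given as % scavenging. Trolox as reference.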

The nature of assay [2]: Antioxidant activity assessed as DPPH free radical scavenging activity at 0.1 mM measured after 20 to 60 mins. It counts as functional. The essentials:
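DPPH 0.1 mM in absolute ethanol with compound at 0.1 mM final (from DMSO). Absorbance at 517 nm recorded after 20 and 60 min at rt. NDGA as standard.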

A short description of assay [3]: Antioxidant activity assessed as ABTS radical cation scavenging activity by measuring trolox equivalents at 10 uL after 1 min. It is filed as functional. The essentials: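 ABTS radical cation made from 2 mM aqueous ABTS plus 0.17 mM potassium persulfate in 20 mM phosphate buffer pH 7.4, kept 12–16 h dark at rt. Diluted with ethanol to A734 0.70, then mixed with 10 μL compound from 10 mM stock. Absorbance read at rt 1 min after mixing. Trolox as standard.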

Assay [4] in a line: Antioxidant activity assessed as inhibition of linoleic acid peroxidation activity at 10 uL. It counts as functional. Further details: scale not given: the % may be the effect or the level left. Summed up:
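AAPH-initiated peroxidation of sodium linoleate dispersion (16 mM, 10 μL) in 0.05 M phosphate buffer pH 7.4 at 37 °C under air. Initiator was 50 μL of 40 mM AAPH, with 10 μL compound added. Conjugated diene hydroperoxide followed at 234 nm. Trolox as reference.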

Assay [5] can be described thus: Neuroprotective activity against oxygen-glucose deprivation-induced cell death in Sprague-Dawley rat primary neuronal cells assessed as cell viability at 100 uM treated at onset of recovery period and measured at 24 hrs of recovery by MTT assay relative to control. It counts as functional. Conditions: Primary neuron, read-out: Activity. The essentials: (§1)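 Rat cortical neurons from E16–17 Sprague-Dawley embryos, used at 6–7 days in serum-free medium. OGD: glucose-free medium bubbled with 95% N2/5% CO2, <0.1% O2, 6.5% CO2, 37 °C, 4 h. Compound added at start of 24 h normoxic recovery. Viability by MTT (0.2 mg/mL, 1.5 h), lysis with HCl/SDS, read at 595/690 nm, relative to 100% control. Four to eight culture batches, each in quadruplicate.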

Assay [6] can be described thus: Antioxidant activity assessed as superoxide anion scavenging activity at 0.1 mM pH 7.4 after 10 mins by NBT assay. It counts as functional. The essentials:
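Superoxide generated by xanthine/xanthine oxidase (0.07 U/mL) in 0.1 M phosphate buffer pH 7.4 containing NBT and compound at 0.1 mM final. After 10 min at rt, absorbance read at 560 nm. Caffeic acid as standard.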

Assay [7] in a line: Neuroprotective activity against oxygen-glucose deprivation-induced cell death in Sprague-Dawley rat primary neuronal cells assessed as cell viability at 250 uM treated at onset of recovery period and measured at 24 hrs of recovery by MTT assay relative to control. Conditions: Primary neuron, read-out: Activity. It counts as functional. The essentials:
as §1

Another assay concerns the target Lipoxygenase (Glycine max, UniProt Q39829). The experiment in a line: Inhibition of soybean lipoxygenase using sodium linoleate as substrate by UV-based analysis. Summed up: (§2)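 Soybean lipoxygenase (enzyme 1/9 ×10⁻⁴ w/v in saline) incubated at rt with 0.1 mM sodium linoleate and compound in DMSO, at several concentrations from 1 to 100 µM diluted from 10 mM stock. Conversion to 13-hydroperoxylinoleic acid recorded at 234 nm; IC50 derived. NDGA as reference inhibitor.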

Assay [8] deals with Primary neuron. Nature of the assay: Neuroprotective activity against oxygen-glucose deprivation-induced cell death in Sprague-Dawley rat primary neuronal cells assessed as cell viability at 1 to 250 uM treated at onset of recovery period and measured at 24 hrs of recovery by MTT assay relative to control. It counts as functional, cell-based. The essentials: as §1
For assay [9], the system named is Primary neuron. The experiment in a line: Neuroprotective activity against oxygen-glucose deprivation-induced cell death in Sprague-Dawley rat primary neuronal cells assessed as cell viability at 0.5 to 10 uM treated at onset of recovery period and measured at 24 hrs of recovery by MTT assay relative to control. It is filed as functional, cell-based. The essentials: as §1

In assay [10] the test system is Primary neuron. The experiment in a line: Neuroprotective activity against oxygen-glucose deprivation-induced cell death in Sprague-Dawley rat primary neuronal cells assessed as cell viability at 0.5 to 250 uM treated at onset of recovery period and measured at 24 hrs of recovery by MTT assay relative to control. It counts as functional, cell-based. Summed up: as §1

Assay [11] concerns Primary neuron. The experiment in a line: Neuroprotective activity against oxygen-glucose deprivation-induced cell death in Sprague-Dawley rat primary neuronal cells assessed as cell viability at 1 to 100 uM treated at onset of recovery period and measured at 24 hrs of recovery by MTT assay relative to control. It is filed as functional, cell-based. Summed up: as §1
The nature of assay [12]: Neuroprotective activity against oxygen-glucose deprivation-induced cell death in Sprague-Dawley rat primary neuronal cells assessed as cell viability at 50 uM treated at onset of recovery period and measured at 24 hrs of recovery by MTT assay relative to control. It counts as functional. As to conditions: Primary neuron, read-out: Activity. The essentials: as §1
A short description of assay [13]: Neuroprotective activity against oxygen-glucose deprivation-induced cell death in Sprague-Dawley rat primary neuronal cells assessed as cell viability at 10 uM treated at onset of recovery period and measured at 24 hrs of recovery by MTT assay relative to control. It counts as functional. Conditions: Primary neuron, read-out: Activity. Summed up:
as §1

Assay [14] in a line: Antiinflammatory activity assessed as NO release at 100 uM after 60 mins in presence of L-cysteine by Griess reagent-based relative to control. It counts as functional. Summed up: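 NO-release test: compound at 100 μM final (from DMSO) in 50 mM phosphate buffer pH 7.4 containing 1 mM L-cysteine, 60 min at 37 °C. Reaction mixture then treated with Griess reagent, left 10 min at rt, absorbance read at 540 nm. Sodium nitroprusside as standard. Mean of three to four determinations.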

In assay [15] the target is Lipoxygenase (Glycine max) (UniProt Q39829). Nature of the assay: Inhibition of soybean lipoxygenase at 1 to 100 uM using sodium linoleate as substrate by UV-based analysis relative to control. The essentials:
as §2

Assay [16] relates to Primary neuron. Nature of the assay: Neuroprotective activity against oxygen-glucose deprivation-induced cell death in Sprague-Dawley rat primary neuronal cells assessed as cell viability at 0.3 to 100 uM treated at onset of recovery period and measured at 24 hrs of recovery by MTT assay relative to control. It is filed as functional, cell-based. The essentials:
as §1

Assay [17] concerns Primary neuron. The experiment in a line: Neuroprotective activity against oxygen-glucose deprivation-induced cell death in Sprague-Dawley rat primary neuronal cells assessed as cell viability at 1 to 10 uM treated at onset of recovery period and measured at 24 hrs of recovery by MTT assay relative to control. It is filed as functional, cell-based. The essentials:
as §1

A further assay relates to Rattus norvegicus. Nature of the assay: Antiinflammatory activity in Fisher 344 rat model of carrageenan-induced edema assessed as inhibition of carrageenan-induced paw edema at 0.01 mmol/kg, ip dosed simultaneously with carrageenan injection relative to control. Conditions: Fisher 344, ip. It is filed as functional. Summed up: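 Fisher 344 rats (150–200 g), both sexes. Edema was induced by intradermal injection of 0.1 mL 2% carrageenan in water into the right hind paw. Compound was suspended in water with a few drops of Tween 80. Rats were euthanized 3.5 h later. The injected-minus-uninjected paw weight difference was compared with water or Tween-water controls as % inhibition. Mean of two experiments, n = 6 each.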

Regarding `CC(C)(C)/[N+]([O-])=C/c1cc2ccccc2nc1O`, the Activity in assay [1] was found to be 99%; in assay [3] it was 6%; in [4], 100%; in assay [6], 23%. Further, the result in [2] was inactive. In assay [5], the viability at 100 µM is 48.8%. For the same compound, the viability at 250 µM in assay [7] came out at 55%. The pIC50 at Lipoxygenase was 4.44.

As for `Cc1ccc2nc(O)c(/C=[N+](\[O-])Cc3ccccc3)cc2c1`, in the assay on Primary neuron [8], the outcome was Active.

For `Cc1ccc2nc(Cl)c(/C=N/OCc3ccccc3)cc2c1`, in the assay on Primary neuron [9], the outcome was inactive.

`O=C(O)/C=C/c1ccc(O)c(O)c1`: the Activity in assay [6] was 15%.

Take `Cc1ccc2nc(Cl)c(/C=N/O)cc2c1`: the result with Primary neuron [10] was inactive.

Consider `CC(C)(C)/[N+]([O-])=C/c1cc2ccccc2n2nnnc12`, for which, in the assay on Primary neuron [11], the result was inactive.

Consider `Cc1ccc2nc(Cl)c(/C=N/N)cc2c1`, for which, in the assay on Primary neuron [8], the result was inactive.

In the case of `[O-]/[N+](=C\c1cc2cc(O)ccc2nc1Cl)Cc1ccccc1`, the outcome with Primary neuron [8] was inactive.

For `Cc1ccc2nc(Cl)c(/C=[N+](\[O-])Cc3ccccc3)cc2c1`, in [12], the viability at 50 µM was 56.8%. Moreover, in assay [13], the viability at 10 µM worked out at 55.4%.

Take `[O-]/[N+](=C\c1cc2cc(Cl)ccc2nc1Cl)Cc1ccccc1`: the outcome in the assay with Primary neuron [8] was inactive.

On to `Cc1ccc2nc(Cl)c(/C=N/NCc3ccccc3)cc2c1`, for which the result with Primary neuron [8] was inactive.

On to `Cc1c(C)c2c(c(C)c1O)CCC(C)(C(=O)O)O2` (stereo unspecified), for which the Activity is 73% in assay [1], 91% in [3] and 88% in assay [4].

Regarding `CC(C)(C)/[N+]([O-])=C/c1cc2ccccc2nc1Cl`, the Activity turned out to be 97% in assay [1], 7% in assay [2], 7.5% in assay [14] and 16% in [6]. For the same compound, the outcome (in the assay on Primary neuron [11]; in [3]; in assay [4]) was inactive. The compound further had a negative-log IC50 (pIC50) against Lipoxygenase of 4.49.

On to `Cc1ccc2nc(O)c(/C=[N+](\[O-])C(C)(C)C)cc2c1`, for which, in the assay on Primary neuron [8], the outcome was Active.

Regarding `COc1ccc2nc(Cl)c(/C=[N+](/C)[O-])cc2c1`, the Activity in [1] stood at 100%; in [4] it was 100%; in assay [14], 11%; in [6], 29%. The outcome (in [2]; in the assay with Primary neuron [8]; in assay [3]) was inactive. For the same compound, the inhibition in assay [15] is 26%.

Take `COc1ccc2nc(Cl)c(/C=[N+](\[O-])Cc3ccccc3)cc2c1`: the Activity was determined as 65% in [1]; 3% in assay [2]; 100% in assay [4]; 12.5% in assay [14]; 18% in [6]. Further, the outcome (in assay [3]; in the assay on Primary neuron [16]) was inactive. On Lipoxygenase, the pIC50 is 4.00.

For `COc1nc2ccccc2cc1/C=[N+](\[O-])Cc1ccccc1`, the outcome in the assay with Primary neuron [11] was inactive.

With `COc1ccc2cc(/C=[N+](\[O-])Cc3ccccc3)c(Cl)nc2c1`, in the assay with Primary neuron [11], the result was inactive.

For the compound `COc1nc2ccc(C)cc2cc1/C=[N+](\[O-])Cc1ccccc1`, in the assay on Primary neuron [11], the result was inactive.

Regarding `Cc1ccc2nc(Cl)c(/C=[N+](\[O-])c3ccccc3)cc2c1`, the result in the assay with Primary neuron [8] was inactive.

For `Cc1ccc2nc(Cl)c(/C=N/C(C)(C)C)cc2c1`, in the assay with Primary neuron [8], the outcome was inactive.

With `COc1ccc2nc(Cl)c(C=O)cc2c1`, the outcome in the assay on Primary neuron [11] was inactive.

On to `COc1ccc(OC)c2nc(Cl)c(/C=[N+](\[O-])Cc3ccccc3)cc12`, for which, in the assay on Primary neuron [11], the result was inactive.

For the compound `Cc1ccc2ncc(/C=[N+](\[O-])Cc3ccccc3)cc2c1`, in the assay with Primary neuron [8], the outcome was Active.

For the compound `CNc1nc2ccc(C)cc2cc1/C=[N+](\[O-])Cc1ccccc1`, in the assay with Primary neuron [17], the outcome was inactive.

On to `COc1ccc2c(c1)c(CC(=O)O)c(C)n2C(=O)c1ccc(Cl)cc1` [INDOMETHACIN], for which the inhibition in vivo at 10 µmol/kg in the assay on Rattus norvegicus is 47%.

On to `Cc1ccc2nc(Cl)c(/C=N/Cc3ccccc3)cc2c1`, for which, in the assay with Primary neuron [10], the result was inactive.

Turning to `Cc1ccc2nc(N(C)C)c(/C=[N+](\[O-])Cc3ccccc3)cc2c1`, in the assay with Primary neuron [8], the outcome was Active.

Turning to `[O-]/[N+](=C\c1cc2ccccc2nc1Cl)Cc1ccccc1`, the result in the assay with Primary neuron [11] was inactive.

`CC(Cc1ccc(O)c(O)c1)C(C)Cc1ccc(O)c(O)c1` (stereo unspecified) [NORDIHYDROGUAIARETIC ACID]: in assay [2], the Activity came to 93%.
